Data taken from ChEMBL document CHEMBL4196022, “Alkynyl-containing phenylthiazoles: Systemically active antibacterial agents effective against methicillin-resistant Staphylococcus aureus (MRSA)” (Eur J Med Chem, 2018).
In brackets after ≈: the same amount, converted by molar mass.

Tests used:
Staphylococcus aureus [1] = experiment: Ratio of MBC to MIC for vancomycin-resistant Staphylococcus aureus VRS12; format: functional
Summary of the method: (§1)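 MBC/MIC ratio. […] MBC by plating no-growth wells onto tryptic soy agar at 37 °C for at least 18 h; taken as the concentration giving 99.9% growth inhibition.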

Staphylococcus aureus [2] = experiment: Antibacterial activity against methicillin-resistant Staphylococcus aureus NRS123 (USA400) after 20 hrs by broth microdilution assay; format: functional
Summary of the method: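 Broth microdilution per CLSI in cation-adjusted Mueller Hinton broth. Compounds serially diluted, in triplicate. Incubation at 37 °C for at least 20 hours. MIC taken as the lowest concentration with no visible bacterial growth.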

Staphylococcus aureus [3] = experiment: Bactericidal activity against methicillin-resistant Staphylococcus aureus USA300 up to 18 hrs by broth microdilution assay; format: functional; details: USA300, 18 h, read-out: MBC99.9
Staphylococcus aureus [4] = experiment: Ratio of MBC to MIC for methicillin-resistant Staphylococcus aureus NRS123 (USA400); format: functional; summary of the method: as §1
Rattus norvegicus = experiment: AUC in Sprague-Dawley rat at 2 uM administered as single iv bolus dose by LC-MS/MS analysis; format: ADME, organism-based; details: in vivo
Summary of the method: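 Male naïve Sprague-Dawley rats (three animals) received an IV bolus of a 2 μM solution. EDTA-K2 blood was sampled over 12 h post dose. Plasma was protein-precipitated with acetonitrile and quantified by LC/MS/MS. Parameters came from two-compartmental pharmacokinetic analysis.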

Mus musculus = experiment: Induction of inflammation in Balb/c mouse infected with methicillin-resistant Staphylococcus aureus USA300 assessed as swelling around wounded skin area at 2% administered topically twice daily for 5 consecutive days measured 12 hrs post last dose; format: organism-based; details: in vivo, topical_or_ocular
Summary of the method: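 Female Balb/c mice, 8 weeks old, n=5 per group. Intradermal injection of 40 μL of 1.32×10^9 CFU/mL USA300; a wound formed by ~66 h. Treated topically with a 2% suspension in petroleum jelly twice daily for 5 days; the vehicle group served as control. Wounds excised 12 h after the last dose, homogenized in PBS and plated on mannitol salt agar; sites also observed for redness and swelling.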

[5] = molecular target: T1, Farnesyl pyrophosphate synthase (Homo sapiens, UniProt P14324); experiment: Inhibition of human FPPS
T1 sequence (P14324 whole entry): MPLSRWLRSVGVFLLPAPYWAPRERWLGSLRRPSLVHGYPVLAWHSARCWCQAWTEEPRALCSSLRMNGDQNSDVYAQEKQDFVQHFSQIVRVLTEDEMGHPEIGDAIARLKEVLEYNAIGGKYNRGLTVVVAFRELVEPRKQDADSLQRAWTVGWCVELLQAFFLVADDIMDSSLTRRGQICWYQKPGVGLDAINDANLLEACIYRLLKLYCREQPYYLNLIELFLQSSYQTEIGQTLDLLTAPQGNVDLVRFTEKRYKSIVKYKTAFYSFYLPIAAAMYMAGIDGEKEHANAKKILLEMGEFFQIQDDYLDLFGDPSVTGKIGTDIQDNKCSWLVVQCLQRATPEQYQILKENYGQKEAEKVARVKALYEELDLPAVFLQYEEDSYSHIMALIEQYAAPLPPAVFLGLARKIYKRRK

C/C(=N\NC(=N)N)c1sc(-c2ccc(C#CC3CC3)cc2)nc1C
Ratio (Staphylococcus aureus [1]): <=3 | MIC (Staphylococcus aureus [2]): 2 µg/mL (≈ 5.93 µM) | MBC (Staphylococcus aureus [3]): 4 µg/mL (≈ 11.9 µM) | Ratio (Staphylococcus aureus [4]): <=3 | AUC (Rattus norvegicus): 690 ng·h/mL | Activity (Mus musculus): Non-Toxic | inhibition (INH) [5]: Not Active
